Data: publication PMC9051311 (RSC Advances, 2020)
No end group written: not given here.

Legend:
[1] = target: T1, ACE (E.C. 3.4.15.1) from the lungs of rabbits (Oryctolagus cuniculus, UniProt P12822); test: ACE inhibitory; assay type: biochemical, rabbit
T1 sequence (P12822 34-1310): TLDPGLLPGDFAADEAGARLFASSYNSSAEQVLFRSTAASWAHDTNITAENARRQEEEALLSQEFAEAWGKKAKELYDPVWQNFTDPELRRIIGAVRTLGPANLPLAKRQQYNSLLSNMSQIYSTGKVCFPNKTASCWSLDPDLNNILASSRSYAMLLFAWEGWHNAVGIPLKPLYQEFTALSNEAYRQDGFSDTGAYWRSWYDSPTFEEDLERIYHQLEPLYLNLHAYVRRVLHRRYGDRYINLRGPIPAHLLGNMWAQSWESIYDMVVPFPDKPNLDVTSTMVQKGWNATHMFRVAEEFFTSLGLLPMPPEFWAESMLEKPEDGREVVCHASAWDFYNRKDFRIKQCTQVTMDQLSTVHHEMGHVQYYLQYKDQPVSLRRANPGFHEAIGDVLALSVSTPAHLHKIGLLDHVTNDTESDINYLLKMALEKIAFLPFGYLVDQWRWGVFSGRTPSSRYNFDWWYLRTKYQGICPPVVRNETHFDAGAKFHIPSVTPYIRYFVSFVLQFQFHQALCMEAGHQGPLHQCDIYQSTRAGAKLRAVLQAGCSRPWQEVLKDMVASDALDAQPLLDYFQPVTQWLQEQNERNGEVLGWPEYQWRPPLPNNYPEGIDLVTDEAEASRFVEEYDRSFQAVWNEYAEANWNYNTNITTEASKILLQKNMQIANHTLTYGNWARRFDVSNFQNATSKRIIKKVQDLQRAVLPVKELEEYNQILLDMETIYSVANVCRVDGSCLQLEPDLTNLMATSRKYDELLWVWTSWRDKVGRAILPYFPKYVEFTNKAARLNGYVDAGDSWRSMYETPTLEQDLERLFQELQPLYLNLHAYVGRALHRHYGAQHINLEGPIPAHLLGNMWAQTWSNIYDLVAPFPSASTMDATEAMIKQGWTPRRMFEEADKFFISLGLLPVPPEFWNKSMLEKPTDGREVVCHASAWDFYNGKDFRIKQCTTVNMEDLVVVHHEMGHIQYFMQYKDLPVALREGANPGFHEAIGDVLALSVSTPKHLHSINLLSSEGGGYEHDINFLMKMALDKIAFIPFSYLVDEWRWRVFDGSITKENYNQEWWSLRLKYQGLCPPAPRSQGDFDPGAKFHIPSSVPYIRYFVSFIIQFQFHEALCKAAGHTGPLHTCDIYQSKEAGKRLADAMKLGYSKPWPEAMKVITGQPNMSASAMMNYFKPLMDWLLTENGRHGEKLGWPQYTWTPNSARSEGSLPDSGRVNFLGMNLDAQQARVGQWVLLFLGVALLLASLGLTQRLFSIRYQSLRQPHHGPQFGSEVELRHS
Outline: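 Rabbit-lung ACE (solution at 25 mU mL−1) pre-incubated with sample for 10 min at 37 °C, then 30 min at 37 °C with HHL (10 mM solution in PBS). Stopped with 1 M HCl. Hippuric acid extracted into ethyl acetate, dried under vacuum, redissolved in water and read at A250 against a hippuric acid standard curve. Captopril positive control. % inhibition corrected for blanks; IC50 by non-linear regression; triplicate.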

[2] = Observed solubility of the peptide in water; assay type: physicochemical

| IC50 [1] | solubility [2] | Sequence |
| --- | --- | --- |
| 2.15 ± 0.016 µM | – | ETSGMKPTEL [ETSGMKPTEL, Glu–Thr–Ser–Gly–Met–Lys–Pro–Thr–Glu–Leu] |
| 3.88 ± 0.004 µM | ≥ 5000 µg/mL | ISSMGILVCL [ISSMGILVCL, Ile–Ser–Ser–Met–Gly–Ile–Leu–Val–Cys–Leu] |
